Measured values as given in PMC7740640 (Xenobiotica; the fate of foreign compounds in biological …, 2020).
Where “and” joins values, the source holds several entries; their conditions need not be identical. Identical values can stand only once.

Columns and labels:
Format in all cases: in vitro ADME
CYP2B6 = molecular target: T1, CYP2B6 (Homo sapiens, UniProt P20813); experiment: C152 metabolism; details: for Specific rate: CYP2B6
T1 sequence (P20813 1-491): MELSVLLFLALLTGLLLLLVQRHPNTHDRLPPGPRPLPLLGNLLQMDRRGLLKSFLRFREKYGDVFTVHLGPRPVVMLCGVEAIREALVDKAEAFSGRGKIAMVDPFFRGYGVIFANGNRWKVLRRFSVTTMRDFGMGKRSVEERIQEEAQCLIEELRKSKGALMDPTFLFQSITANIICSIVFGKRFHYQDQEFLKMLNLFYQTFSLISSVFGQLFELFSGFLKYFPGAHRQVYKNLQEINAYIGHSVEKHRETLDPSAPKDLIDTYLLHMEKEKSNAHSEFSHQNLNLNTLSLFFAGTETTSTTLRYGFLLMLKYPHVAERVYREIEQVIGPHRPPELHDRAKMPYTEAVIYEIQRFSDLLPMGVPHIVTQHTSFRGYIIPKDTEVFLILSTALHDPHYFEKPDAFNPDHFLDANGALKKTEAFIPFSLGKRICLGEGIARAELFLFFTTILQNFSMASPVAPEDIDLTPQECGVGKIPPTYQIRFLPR
Outline: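 Human P450s in Supersomes that co-express human CPR and cytochrome b5. Reaction in 0.1 M Na-HEPES pH 7.4 with 60 mM KCl, stirred at 30 °C. C152 0.1–30 μM added from acetone stock; 200 μM NADPH starts it. Fluorescence rise read at 500 nm (isosbestic, mono-demethylation step). Rate is the linear slope over 3–5 min, scaled by the C151–C152 fluorescence difference. Michaelis–Menten or Hill fit, Vmax per P450, 2–6 runs; rate at 30 μM computed from fit.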

CYP2C8 = molecular target: T2, CYP2C8 (Homo sapiens, UniProt P10632); experiment: C152 metabolism
T2 sequence (P10632 1-490): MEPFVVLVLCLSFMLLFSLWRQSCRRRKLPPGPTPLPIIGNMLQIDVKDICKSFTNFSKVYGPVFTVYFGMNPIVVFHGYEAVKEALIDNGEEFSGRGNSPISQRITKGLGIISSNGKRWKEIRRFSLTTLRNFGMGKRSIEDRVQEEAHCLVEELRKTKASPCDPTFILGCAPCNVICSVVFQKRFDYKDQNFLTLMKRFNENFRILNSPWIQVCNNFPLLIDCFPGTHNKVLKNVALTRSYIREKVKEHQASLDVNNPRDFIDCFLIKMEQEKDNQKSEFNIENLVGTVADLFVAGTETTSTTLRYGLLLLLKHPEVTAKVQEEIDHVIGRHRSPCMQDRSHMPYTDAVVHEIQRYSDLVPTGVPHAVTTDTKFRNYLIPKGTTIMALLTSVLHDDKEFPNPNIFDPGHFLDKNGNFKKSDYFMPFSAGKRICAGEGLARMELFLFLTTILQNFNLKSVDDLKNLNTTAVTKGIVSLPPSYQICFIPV

[1] = system: human liver microsomes (HLM); experiment: C152 metabolism
Outline: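 Pooled 50-donor mixed-gender human liver microsomes. Continuous single-wavelength fluorimetry at 500 nm in 0.1 M Na-HEPES pH 7.4 with 60 mM KCl, stirred at 30 °C. C152 0.1–30 μM from acetone stock; 200 μM NADPH starts it. Linear slope over 3–5 min, scaled by the C151–C152 fluorescence difference. Normalized to CPR, measured as NADPH-dependent cytochrome c reduction rate. Michaelis–Menten or Hill fit, 2–6 runs.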

CYP2A6 = CYP2A6 (Homo sapiens, UniProt P11509); experiment: C152 metabolism by Supersomes containing CYP2A6; details: recombinant CYP2A6 Supersomes
CYP1A2 [2] = molecular target: T3, CYP1A2 (Homo sapiens, UniProt P05177); experiment: Formation of C151 from C152; details: SS(1A2)
T3 sequence (P05177 2-516 limits assumed): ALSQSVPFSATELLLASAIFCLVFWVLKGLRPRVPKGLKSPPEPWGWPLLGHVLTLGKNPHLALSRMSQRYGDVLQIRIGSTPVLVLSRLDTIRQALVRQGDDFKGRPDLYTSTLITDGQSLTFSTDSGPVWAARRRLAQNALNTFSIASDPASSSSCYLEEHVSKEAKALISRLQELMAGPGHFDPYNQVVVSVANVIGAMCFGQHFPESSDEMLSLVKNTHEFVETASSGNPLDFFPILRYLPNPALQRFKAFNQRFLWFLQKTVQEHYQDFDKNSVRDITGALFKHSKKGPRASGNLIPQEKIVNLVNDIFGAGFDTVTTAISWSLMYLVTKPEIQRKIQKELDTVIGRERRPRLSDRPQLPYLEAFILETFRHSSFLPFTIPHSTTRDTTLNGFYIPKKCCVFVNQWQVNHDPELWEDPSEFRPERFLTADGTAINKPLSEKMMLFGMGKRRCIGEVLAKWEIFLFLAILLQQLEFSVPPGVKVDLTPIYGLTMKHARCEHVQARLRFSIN
Outline: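 Probes hold 5–20 pmol P450 in 0.1 M Na-HEPES pH 7.4 with 60 mM KCl. C152 added from 0.5 or 4 mM acetone stock; reaction started with 500 μM NADPH (final), run 5 min at 30 °C with shaking. Quenched with isopropanol containing phenacetin internal standard, then centrifuged. C151 quantified by reverse-phase LC with ESI-positive MRM MS/MS (m/z 230.16→157.2). Michaelis–Menten or Hill fit; normalized per P450 (Supersomes) or CPR (HLM).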

CYP1A2 [3] = molecular target: T3, CYP1A2; experiment: Projected involvement in C152 metabolism in HLM
Outline: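 Calculated values, no new incubations. Each of seven C152-metabolizing P450s has a fractional content in the pooled HLM P450 pool (LC-MS/MS MRM). That fraction is multiplied by its Supersome Vmax (saturation) or by its rate at 30 μM C152 from Hill or Michaelis–Menten parameters. Expected participation (% TNR) is each normalized rate divided by the sum of all seven.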

CYP2A6, sequence (P11509 whole entry): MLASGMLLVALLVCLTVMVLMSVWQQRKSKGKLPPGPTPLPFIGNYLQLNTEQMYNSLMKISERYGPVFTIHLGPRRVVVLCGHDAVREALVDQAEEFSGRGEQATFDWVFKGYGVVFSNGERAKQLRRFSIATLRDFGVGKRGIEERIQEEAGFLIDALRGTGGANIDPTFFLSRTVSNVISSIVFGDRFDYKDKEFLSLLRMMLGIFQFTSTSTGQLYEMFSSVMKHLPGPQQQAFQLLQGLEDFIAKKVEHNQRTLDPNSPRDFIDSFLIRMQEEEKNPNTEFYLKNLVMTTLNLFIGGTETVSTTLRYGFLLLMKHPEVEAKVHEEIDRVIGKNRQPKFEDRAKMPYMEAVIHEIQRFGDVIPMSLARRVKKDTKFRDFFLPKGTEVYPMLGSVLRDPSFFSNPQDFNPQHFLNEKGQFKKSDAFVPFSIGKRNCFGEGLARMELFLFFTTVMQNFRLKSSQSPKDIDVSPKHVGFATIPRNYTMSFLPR

## CN(C)c1ccc2c(C(F)(F)F)cc(=O)oc2c1 [C152, 7-Dimethylamino-4-trifluromethylcoumarin]
CYP2B6; at 30 μM C152, calculated from fit parameters
  Specific rate: 46.6 min⁻¹
CYP2B6; at saturation (Vmax in Supersomes)
  Specific rate: 49.3 min⁻¹
CYP2B6; SS(2B6), mol C152 per mol P450 per min
  Vmax (C152 metabolism, fluorimetric assay): 49 ± 11 min⁻¹
CYP2B6; SS(2B6), scanning fluorimetry with PCA
  Fraction of C151 formed, Fluorimetry: 7.3±3.4%
CYP2B6; read-out: KM or S50 (C152 metabolism, fluorimetric assay), SS(2B6), Michaelis-Menten fit, 30 °C, pH 7.4
  Km: 1.8 ± 0.2 µM
CYP2C8; CYP2C8, at 30 μM C152, calculated from fit parameters
  Specific rate: 1.9 min⁻¹
CYP2C8; SS(2C8)
  N, Hill coefficient (C152 metabolism, fluorimetric assay): 2.6±0.3
CYP2C8; SS(2C8), mol C152 per mol P450 per min
  Vmax (C152 metabolism, fluorimetric assay): 2.6 ± 0.8 min⁻¹
CYP2C8; read-out: KM or S50 (C152 metabolism, fluorimetric assay), SS(2C8), Hill fit (S50), 30 °C, pH 7.4
  Km: 12 ± 6 µM
[1]
  N, Hill coefficient (C152 metabolism, fluorimetric assay): 1.8±0.3
[1]; normalized per concentration of CPR
  Vmax (C152 metabolism, fluorimetric assay): 58 ± 24 min⁻¹
[1]; read-out: KM or S50 (C152 metabolism, fluorimetric assay), Hill fit (S50), 30 °C, pH 7.4
  Km: 4.5 ± 1.5 µM
[1]; scanning fluorimetry with PCA
  Fraction of C151 formed, Fluorimetry: 5.7±2.0%
CYP2A6
  activity with C152: no detectable activity
CYP1A2 [2]; C151 formed over total C152 metabolized
  Fraction of C151 formed, LC-MS: 20% and 20±2%
CYP1A2 [2]; mol C151 formed per mol P450 per min
  Vmax (Formation of C151, LC-MS): 0.98 ± 0.12 min⁻¹
CYP1A2 [2]; read-out: KM or S50 (Formation of C151, LC-MS), Michaelis-Menten fit
  Km: 1.7 ± 0.6 µM
CYP1A2 [3]; at 30 μM C152
  Normalized rate: 0.375 min⁻¹
CYP1A2 [3]; at 30 μM C152, % TNR
  Expected participation: 3.08%
CYP1A2 [3]; at saturation of all P450 species
  Normalized rate: 0.412 min⁻¹
CYP1A2 [3]; at saturation of all P450 species, % TNR
  Expected participation: 3.10%
